Assays:
Liver = experiment: Metabolic stability in mouse liver microsomes assessed as compound remaining at 4 uM measured after 30 mins in presence of NADPH by LC-MS/MS analysis; type: ADME, microsome; details: 0.5 h
Procedure, shortened: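 Human, mouse or rat liver microsomes were incubated with compound at 4 μM final for 30 min at 37 °C (n = 1). Percent of parent remaining was quantified by LC-MS/MS.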

[1] = Drug uptake in Sprague-Dawley rat brain at 10 mg/kg, po measured after 60 mins by LC-MS/MS analysis; type: ADME, organism-based; details: read-out: Drug uptake
Procedure, shortened: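 Sprague-Dawley rats (n = 3 per time point) were given 10 mg/kg p.o. Total plasma concentrations were taken at 15, 30, 60 and 120 min. Brain levels of the dosed ligand and of the carboxylic acid metabolite were taken at 60 or 120 min.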

[2] = target: T1, GABA-A receptor; alpha-1/beta-3/gamma-2 (Homo sapiens, UniProt P14867+P18507+P28472); experiment: Modulation of recombinant human GABA alpha1beta3gamma2 receptor expressed in HEK293 cells assessed as change in GABA-induced current at -80 mV holding potential preincubated for 3 mins followed by co-administration of GABA by electrophysiology method; type: cell-based
T1 sequence (P14867 whole entry): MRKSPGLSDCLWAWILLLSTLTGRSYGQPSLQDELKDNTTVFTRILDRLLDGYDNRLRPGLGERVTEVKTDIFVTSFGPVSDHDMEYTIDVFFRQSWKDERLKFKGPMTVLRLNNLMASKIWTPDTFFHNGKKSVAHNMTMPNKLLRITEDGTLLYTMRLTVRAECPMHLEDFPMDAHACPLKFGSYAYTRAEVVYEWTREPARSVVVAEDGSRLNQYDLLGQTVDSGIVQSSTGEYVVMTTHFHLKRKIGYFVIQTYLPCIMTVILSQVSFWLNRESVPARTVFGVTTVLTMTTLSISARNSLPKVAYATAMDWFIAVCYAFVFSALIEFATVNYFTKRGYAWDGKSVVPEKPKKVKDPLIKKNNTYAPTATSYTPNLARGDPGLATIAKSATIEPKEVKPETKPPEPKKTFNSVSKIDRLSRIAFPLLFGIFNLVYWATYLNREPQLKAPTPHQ
T1 sequence (P18507 whole entry): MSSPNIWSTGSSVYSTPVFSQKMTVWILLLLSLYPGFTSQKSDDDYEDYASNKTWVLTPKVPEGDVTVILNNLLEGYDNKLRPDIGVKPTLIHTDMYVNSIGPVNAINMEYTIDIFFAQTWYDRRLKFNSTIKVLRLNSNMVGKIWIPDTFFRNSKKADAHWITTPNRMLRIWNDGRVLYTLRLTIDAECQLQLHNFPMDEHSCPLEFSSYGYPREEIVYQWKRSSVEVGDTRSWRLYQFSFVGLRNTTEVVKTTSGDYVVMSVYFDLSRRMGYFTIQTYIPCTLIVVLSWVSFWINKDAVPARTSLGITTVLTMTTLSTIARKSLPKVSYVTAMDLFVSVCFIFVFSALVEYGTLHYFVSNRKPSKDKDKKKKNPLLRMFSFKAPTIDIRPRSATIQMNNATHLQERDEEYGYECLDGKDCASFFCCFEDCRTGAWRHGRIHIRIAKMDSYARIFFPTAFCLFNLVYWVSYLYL
T1 sequence (P28472 whole entry): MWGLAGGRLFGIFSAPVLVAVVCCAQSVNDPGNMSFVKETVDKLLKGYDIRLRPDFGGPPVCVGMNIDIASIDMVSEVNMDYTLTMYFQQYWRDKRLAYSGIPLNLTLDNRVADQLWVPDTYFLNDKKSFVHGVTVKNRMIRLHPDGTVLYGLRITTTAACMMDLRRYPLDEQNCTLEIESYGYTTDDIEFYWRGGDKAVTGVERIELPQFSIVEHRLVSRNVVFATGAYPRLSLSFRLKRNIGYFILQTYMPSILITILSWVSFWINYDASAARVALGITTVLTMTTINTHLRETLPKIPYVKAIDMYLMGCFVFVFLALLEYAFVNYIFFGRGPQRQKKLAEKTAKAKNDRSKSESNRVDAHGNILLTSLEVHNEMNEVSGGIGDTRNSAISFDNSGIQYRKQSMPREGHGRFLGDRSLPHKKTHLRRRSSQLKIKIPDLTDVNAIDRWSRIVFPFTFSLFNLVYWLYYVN

[3] = target: GABA-A receptor; alpha-3/beta-3/gamma-2 (Homo sapiens) (UniProt P18507+P28472+P34903); experiment: Modulation of recombinant GABA alpha3beta3gamma2 receptor (unknown origin) expressed in Xenopus laevis oocytes assessed as change in GABA-induced EC(3 to 6) current by two-electrode voltage clamp assay; type: cell-based
Procedure, shortened: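 Xenopus laevis oocytes expressing α1, α2, α3 or α5 β3γ2 GABAARs were recorded by two-electrode voltage clamp. Modulation of the GABA EC3-6 current (taken as 100%) was tested at 100 nM, 1 μM and 10 μM in the same cells. Values are mean ± SEM, n = 3–4.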

SMILES: C#Cc1ccc2c(c1)C(c1ccccn1)=NCc1c(-c3cnco3)ncn1-2
- Stability (Liver): 90%
- concentration at 1 h [1]: 3.64 µM
- EC50 [2]: 489 nM
- Activity [3]: Dose-dependent effect

From ChEMBL document CHEMBL4041524, “Synthesis and Characterization of a Novel γ-Aminobutyric Acid Type A (GABAA) Receptor Ligand That Combines Outstanding Metabolic Stability, Pharmacokinetics, and Anxiolytic Efficacy” (J Med Chem, 2016)
